KCNK3 block – human KCNK3 channel inhibitors, primary screen, CHO cells, FluxOR thallium flux, B-score; AID 602410, 2012; FluxOR fluorescence; stronger effect = lower value; 340,000 tested, 0.84% active; B-score at 10 µM;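 active means B-score under library mean minus 4 SD, starting fluorescence ratio at most library mean plus 5 SD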;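 further: more negative B-score means stronger inhibition of thallium flux through KCNK3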
KCNK9 block – KCNK9 potassium channel inhibitors, primary screen, HEK293 cells, thallium flux | FluxOR thallium flux fluorescence; stronger effect = lower value | B-score at 10 µM | 310,000 tested, 1.2% active | Potassium channel subfamily K member 9 (Homo sapiens), Q9NPC2;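 active means ratio B-score over 3 SD below the library mean, with starting fluorescence within 5 SD of its mean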;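 further: negative B-score means less thallium flux so channel inhibition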
Kir21 inh – inhibitors of mouse Kir2.1 inward-rectifier potassium channel. B-score at 10 µM. HEK293-Kir2.1, FluxOR thallium flux fluorescence; stronger effect = lower value. 310,000 tested, 0.85% active. Inward rectifier potassium channel 2 (Mus musculus), P35561. AID 1672, 2009;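 active means fluorescence ratio B-score at or below minus 3 SD of library scores, with starting-brightness B-score within 2 SD, cut at about -4.2 in these data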;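 further: channel flux triggered by added potassium and thallium sulfate stimulus; B-score of peak minus minimum fluorescence over baseline after thallium stimulus; more negative B-score means stronger Kir2.1 block with less thallium influx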
KCNQ1 block – inhibitors of human KCNQ1 channel, primary screen, cell-based, thallium flux, high-throughput; CHO-K1 KCNQ1, FluxOR thallium flux fluorescence; stronger effect = higher value; AID 2642, 2010; B-score at 10 µM; 310,000 tested, 1.3% active;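 active means compounds whose thallium flux B-score, printed positive for inhibition, exceeds three library SD while starting fluorescence stays within three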;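 further: channel opened by potassium depolarization with thallium stimulus after 20 min compound exposure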
Target sequence (P51787 whole entry, looked up): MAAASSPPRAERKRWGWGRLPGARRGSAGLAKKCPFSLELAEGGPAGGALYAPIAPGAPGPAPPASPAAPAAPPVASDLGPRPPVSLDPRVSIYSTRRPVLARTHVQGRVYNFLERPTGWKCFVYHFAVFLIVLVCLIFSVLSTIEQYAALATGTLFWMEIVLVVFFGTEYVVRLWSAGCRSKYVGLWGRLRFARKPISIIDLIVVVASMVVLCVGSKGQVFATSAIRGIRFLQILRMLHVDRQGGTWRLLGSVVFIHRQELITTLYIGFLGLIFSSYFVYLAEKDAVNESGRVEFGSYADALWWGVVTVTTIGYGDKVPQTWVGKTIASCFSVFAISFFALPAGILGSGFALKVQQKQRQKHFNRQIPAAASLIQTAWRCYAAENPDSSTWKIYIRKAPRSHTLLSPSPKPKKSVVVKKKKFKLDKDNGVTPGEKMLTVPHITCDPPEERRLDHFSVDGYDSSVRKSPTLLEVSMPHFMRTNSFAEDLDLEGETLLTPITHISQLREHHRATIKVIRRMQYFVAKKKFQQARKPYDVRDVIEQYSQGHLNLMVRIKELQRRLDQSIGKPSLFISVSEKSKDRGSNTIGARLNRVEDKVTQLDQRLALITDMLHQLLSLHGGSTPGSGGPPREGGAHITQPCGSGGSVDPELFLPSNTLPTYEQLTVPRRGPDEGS
KCNQ1 pot – potentiators or activators of KCNQ1 channel, primary screen, cell-based, thallium flux, high-throughput | Potassium voltage-gated channel subfamily KQT member 1 (Homo sapiens), P51787 | 310,000 tested, 0.35% active | B-score at 10 µM | CHO-K1 KCNQ1, thallium flux FluxOR fluorescence; stronger effect = higher value;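 active means fluorescence ratio B-score, a plate-corrected score, at least three library SD, with initial intensity B-score within 5 SD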
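Schedule – 37 °C overnight plating, 90-min dark dye load, 20-min compound pretreatment · System – stable KCNQ1 CHO-K1 line · Probe or stimulus – thallium- and potassium-containing depolarizing buffer · Measured by – kinetic FluxOR fluorescence, 10 s baseline plus 110 s post-stimulus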
hERG protect – hERG rescue from dofetilide block, primary screen, cell-based, CHO-hERG, FluxOR thallium flux, dofetilide IC70. Voltage-gated inwardly rectifying potassium channel KCNH2 (Homo sapiens), Q12809. dofetilide IC70 present. activation (rescue from dofetilide block), less the hit threshold, % at 10 µM. 310,000 tested, 0.51% active. AID 1511, 2009;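 active means activation above the mean of controls blocked by dofetilide plus 5 SD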;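 further: thallium influx through hERG after potassium depolarization seen as dye fluorescence rise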
Each line names hits and unclear results; the compound was inactive in the other large screens. In the library only some 3.7% were active in any assay of this set; here they are far more common.

C=C(C)Cn1c(-c2ccncc2)n[nH]c1=S	none
COc1ccc(C(=O)NNC(=S)NC(=O)c2ccc(OC)cc2)cc1	none
CC(C)[C@H](NC(=O)c1ccccc1Cl)C(=O)OCC(=O)NCc1ccc2c(c1)OCO2	none (no result: KCNK9 block, Kir21 inh, KCNQ1 block, KCNQ1 pot, hERG protect)
COc1cccc(CC2(CO)CCN(C(=O)NCCc3ccccc3)CC2)c1	none
Cc1ccc(SCCNC(=O)/C=C/c2ccc(Cl)cc2)cc1	none
Cc1cccc(NC(=O)CSc2nc3ccccc3nc2N2CCCC2)c1	none
Brc1ccc2c(c1)OCCOCCOc1cc(Br)ccc1OCCOCCOCCO2	KCNK9 block -7.7, KCNQ1 block 6
COc1ccc(C(=O)N2CCN(Cc3nc(CC4CC4)no3)CC2)cc1	none
S=c1nc(C23CC4CC(CC(C4)C2)C3)[nH][nH]1	none
CCN(C(=S)Nc1cccnc1)c1cccc2ccccc12	none
COc1cccc(NC(=O)CSc2nc3c(sc4ccccc43)c(=O)n2CCN(C)C)c1	none
COc1ccc(/C=N/NC(=O)c2cc(-c3ccccc3)nc3ccccc23)cc1O	none
NC1=NC2=C(CCCC2)C2(CCCCC2)S1	Kir21 inh -6.7
COc1cccc(CN(CC(=O)NC2CCCC2)C(=O)Cn2nnc(-c3cccs3)n2)c1	hERG protect 32
N=c1c2c(ncn1CCCO)Oc1ccc3ccccc3c1C2c1ccccc1 (configuration not stated)	Kir21 inh -4.2
Cc1ccc(C)c(S(=O)(=O)N2CCN(C(=O)c3cncc(Br)c3)CC2)c1	none
COc1ccc(C2c3ccc4ccccc4c3Oc3ncn(CCO)c(=N)c32)cc1 (configuration not stated)	Kir21 inh -5.2
C=CCNC(=S)N(CC)c1cccc2ccccc12	Kir21 inh -5.32
Cc1cc(-c2cc(-c3ccc(Cl)cc3)nc(N)c2C#N)co1	Kir21 inh -4.91
CC(C)C[C@H](N)c1nnc(S(=O)(=O)Cc2cccc(F)c2)o1	Kir21 inh -7.9
O=C(NNC(=O)c1ccccc1Br)c1cnccn1	none (no result: KCNK9 block, Kir21 inh, KCNQ1 block, KCNQ1 pot, hERG protect)
COC(=O)c1c(C)oc2ccc(N(C(=O)c3ccncc3)S(=O)(=O)c3ccccc3)cc12	none
CCN(c1ccc(OC)cc1)S(=O)(=O)c1nnc(NC(=O)COc2ccccc2)s1	none
CCSc1nnc(-c2ccc(Cl)cc2)c2ccccc12	none
COc1ccc(S(=O)(=O)Nc2nc3ccccc3s2)cc1OC	hERG protect 4.7
CCCNCC1C(Oc2ccc(Cl)cc2Cl)C(=O)N1c1cccc(C)c1C (configuration not stated)	KCNK9 block -6.74
O=[N+]([O-])c1ccc(CN2CCC(Cc3ccccc3)CC2)cc1	none
CN1CCN(NC(=O)CSc2ccc(Cl)cc2Cl)CC1	none
COc1ccc(C2c3ccc4ccccc4c3Oc3ncn(CCCO)c(=N)c32)cc1 (configuration not stated)	none
N#Cc1nc(Cc2ccccc2)oc1N1CCN(c2ccccc2)CC1	KCNK9 block -7
CCN(CC)S(=O)(=O)c1cc(C(=O)OCC(=O)Nc2cccc(Br)c2)ccc1F	none
O=C(NCc1ccco1)C12CC3CC(CC(C3)C1)C2	none
S=C(NCc1ccc2c(c1)OCO2)NC1CCN(Cc2ccccc2)CC1	Kir21 inh -12
CCCOc1ccccc1N/C(N)=N/c1nc(C)cc(C)n1	none
CCC(C)C(NC(N)=O)C(=O)Nc1ccc(OCc2ccccc2)cc1 (configuration not stated)	none
CN(C(=S)NC(=O)c1ccccc1)C1CCCCC1	KCNQ1 pot 11, hERG protect 15
O=C(NC1CCCC1)c1cccnc1N1CCCCCC1	hERG protect 5.0
O=Cc1c(N2CCN(CCO)CC2)nc2ccccn2c1=O	KCNQ1 block 13
CC1CCN(C(=S)NC(=O)c2ccc(C(C)(C)C)cc2)CC1	KCNQ1 pot 29, hERG protect 14
C/C=C/c1ccc(OCC(=O)N(CCOC)c2c(N)n(CCCC)c(=O)[nH]c2=O)c(OC)c1	none
CCCN(Cc1nnc(-c2ccccc2Cl)o1)C(=O)c1oc2ccccc2c1C	KCNQ1 block 6
Cc1ccc(O)c(NC(=S)NC(=O)Cc2ccc(Cl)cc2)c1	KCNQ1 pot 50
O=C(Nc1ccccc1)C1C2CCC3C(CCC21)C3(Cl)Cl (configuration not stated)	none
O=C(CSc1nccn1-c1ccc(Cl)cc1)NCc1ccc2c(c1)OCO2	Kir21 inh -4.48
CC(C)(C)c1cc(CCC(=O)NNC(=S)NC(=O)c2ccccc2)cc(C(C)(C)C)c1O	KCNQ1 pot 36
Cc1cc(NS(=O)(=O)c2ccc(Nc3nc(-c4sc(NC(=O)c5ccccc5)nc4C)cs3)cc2)no1	Kir21 inh -4.3, KCNQ1 block 7 (no result: KCNK3 block)
COc1ccc(NC(=O)CSc2nc3[nH]ncc3c(=O)[nH]2)c(OC)c1	none
COc1cccc(CN(C(=O)Cc2c[nH]c3ccccc23)C(C(=O)NC2CCCCC2)c2cccs2)c1 (configuration not stated)	KCNQ1 block 7
O=C1NN(c2cccc(Br)c2)C(=O)/C1=C\c1ccc(N2CCOCC2)cc1	none
O=C(NCC1CC1)c1ccc(Nc2nc3ccc(Br)cc3[nH]2)cc1	none
COC(=O)/C(=C/c1cn(C(C)=O)c2ccccc12)[N+](=O)[O-]	none (no result: KCNK9 block, Kir21 inh, KCNQ1 block, KCNQ1 pot, hERG protect)
Cc1ccc(S(=O)(=O)N(C)c2ccc(OCC(=O)Nc3nc(-c4ccccc4)cs3)cc2)cc1	KCNK9 block -7.2
O=C(NNC(=O)c1cccc2ccccc12)c1cccc(Cl)c1	none (no result: KCNK9 block, Kir21 inh, KCNQ1 block, KCNQ1 pot, hERG protect)
C=CCN1C(=O)CSc2ccc(C(=O)NCc3cccs3)cc21	hERG protect 47
CC(CCc1ccccc1)NC(=O)CNC(=S)N(Cc1cccs1)C1CCCC1 (configuration not stated)	none
O=C(Nc1ccc(Cl)cc1)N(C1=NCCC1)c1ccc(OC(F)F)cc1	KCNQ1 block 6
N#Cc1c(N2CCCC2)nc(N)c2c(N)nc(N3CCCC3)cc12	none
CCCCCCCN1C(Nc2ccccc2)=NC[C@@H]1CC(C)C	Kir21 inh -4.9, KCNQ1 block 7
CC(C)n1cnc2c(N(C)c3ccccc3)nc(N(CCN(C)C)Cc3ccccc3)nc21	Kir21 inh -6.78
CCN1CCN(Cc2ccc(NC(=O)c3cc(NC(=O)c4cc5cccc(OC)c5o4)cc(OC)c3)cc2C(F)(F)F)CC1	none
COc1ccc(N(CC(=O)N2CCOCC2)S(C)(=O)=O)cc1OC	none

Source: PubChem BioAssay (Johns Hopkins Ion Channel Center)
